Laboratory results as given in ChEMBL document CHEMBL1149165, “Significant differences in biological parameters between prodrugs cleavable by carboxypeptidase G2 that generate 3,5-difluoro-phenol and -aniline nitrogen mustards in gene-directed enzyme prodrug therapy systems” (J Med Chem, 2004).

Experiments:
MDA-MB-361 = assay: Ratio of the IC50 in thebeta-Gal- and CPG2-expressing cell line; format: functional, Homo sapiens
How it was run: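 Degree of activation: IC50 in β-Gal-expressing MDA MB 361 cells divided by IC50 in stCPG2(Q)3-expressing cells. Both IC50s are from sulforhodamine-B regrowth assays after two-stage prodrug exposure, fitted to a log dose-effect sigmoid.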

[1] = The chemical half-life by HPLC; format: ADME
How it was run: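 10 mM DMSO stocks diluted 100-fold to 100 µM in 100 mM Tris-HCl pH 7.3 with 260 µM ZnCl₂. Remaining parent measured over time by isocratic reverse-phase HPLC (phenyl column, 0.1% TFA with 65-85% methanol, 250-275 nm), using repeat or delayed injections. Half-life from one-phase exponential decay fit, maximum 1 and minimum 0.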

[2] = substrate: O=C(O)CCC[C@H](NC(=O)Nc1cc(F)c(N(CCCl)CCCl)c(F)c1)C(=O)O; assay: Michaelis-Menten constant towards carboxypeptidase G2 enzyme; settings: Pseudomonas aeruginosa
How it was run: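 CPG2 (50 mU) with prodrug at 5-50 µM in 5 µM steps, diluted from DMSO concentrates into 100 mM Tris-HCl pH 7.3 with 260 µM ZnCl₂, 37 °C. Remaining prodrug measured by isocratic reverse-phase HPLC (phenyl column, 0.1% TFA/methanol, 250-275 nm) at 0, 5, 10, 15 and 20 min.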

For `CS(=O)(=O)OCCN(CCCl)c1c(F)cc(OC(=O)N[C@@H](CCCC(=O)O)C(=O)O)cc1F`, the Degree of activation (MDA-MB-361) was 0.9 fold.

With `O=C(O)CCC[C@H](NC(=O)Oc1cc(F)c(N(CCCl)CCCl)c(F)c1)C(=O)O` the half-life [1] was 45 min.

B1: Carboxypeptidase G2 (Pseudomonas aeruginosa (strain ATCC 15692 / PAO1 / 1C / PRS 101 / LMG12228)), Q9I056 (protein)
chain: MHARRLPRLLPLALAFLLSPAAFAADTPAAELLRQAEAERPAYLDTLRQLVAVDSGTGQAEGLGQLSALLAERLQALGAQVRSAPATPSAGDNLVATLDGTGSKRFLLMIHYDTVFAAGSAAKRPFREDAERAYGPGVADAKGGVAMVLHALALLRQQGFRDYGRITVLFNPDEETGSAGSKQLIAELARQQDYVFSYEPPDRDAVTVATNGIDGLLLEVKGRSSHAGSAPEQGRNAILELSHQLLRLKDLGDPAKGTTLNWTLARGGEKRNIIPAEASAEADMRYSDPAESERVLADARKLTGERLVADTEVSLRLDKGRPPLVKNPASQRLAETAQTLYGRIGKRIEPIAMRFGTDAGYAYVPGSDKPAVLETLGVVGAGLHSEAEYLELSSIAPRLYLTVALIRELSAD
B1 gave a Km [2] of 7.7 µM.
